Among the data in paper PMC9933231 (ACS Omega, 2023) are IC50 values, retold here.

Data set [1] in a line: Cytotoxicity assay. The conditions noted are these: human, HaCaT keratinocytes. It counts as cell-based. In outline:
(§1)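 Cells were kept in RPMI 1640 with 10% FBS, penicillin and streptomycin at 37 °C in humidified 5% CO2, and subcultured every 3–4 days. They were seeded at 1 × 10^4 cells/well and left 24 h. Medium was then replaced with test samples, with doxorubicin as reference, for 24 h at 37 °C. CellTiter-Blue was added for 2 h at 37 °C, and fluorescence was read at ex 560/em 590 nm.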

A short description of data set [2]: Cytotoxicity assay. It counts as cell-based. The note with it: human, HepG2 cells. A digest of the protocol: as §1

Each structure is given as a SMILES string. ≈ marks a conversion by molar mass, not a printed value.

What is called IC50 is the concentration that inhibits the measured activity by half. As for `COc1cccc2c1C(=O)c1c(O)c3c(c(O)c1C2=O)C[C@@](O)(C(=O)CO)C[C@@H]3O[C@H]1C[C@H](N)[C@H](O)[C@H](C)O1` [doxorubicin], the IC50 at 24 h in the data set “Cytotoxicity assay [1]” stood at 19.8 ± 0.8 µg/mL (≈ 36.4 µM); in the data set “Cytotoxicity assay [2]”, 11.4 ± 0.5 µg/mL (≈ 21 µM).
